Experiment [1] relates to U-937. In words: Cytotoxicity against human U937 cells assessed as decrease in cell viability after 44 hrs by MTT assay. The experiment is classed as functional, cell-based. The following applies: Homo sapiens, U-937, 44 h. On the technique in general: Formazan colour is commonly taken as a measure of viable cells.
Experiment [2] deals with U-937. The experiment in a line: Cytotoxicity against human U937 cells assessed as cell viability at 4 x 10^-3 M after 44 hrs by MTT assay relative to control. The experiment is classed as functional. To be noted: U-937, 44 h, read-out: Activity.
The subject of experiment [3] is U-937. In words: Cytotoxicity against human U937 cells assessed as cell viability at 3 x 10^-3 M after 44 hrs by MTT assay relative to control. Type of experiment: functional. The following applies: U-937, 44 h, read-out: Activity.
Experiment [4] concerns U-937. The experiment in a line: Cytotoxicity against human U937 cells assessed as cell viability at 1 x 10^-3 M after 44 hrs by MTT assay relative to control. The experiment is classed as functional. The following applies: U-937, 44 h, read-out: Activity.
Experiment [5] relates to U-937. The experiment in a line: Cytotoxicity against human U937 cells assessed as cell viability at 5 x 10^-4 M after 44 hrs by MTT assay relative to control. Type of experiment: functional. To be noted: U-937, 44 h, read-out: Activity.
Experiment [6] relates to U-937. The experiment in a line: Cytotoxicity against human U937 cells assessed as cell viability at 2.5 x 10^-4 M after 44 hrs by MTT assay relative to control. To be noted: U-937, 44 h, read-out: Activity. The experiment is classed as functional.
Experiment [7] concerns U-937. In words: Cytotoxicity against human U937 cells assessed as cell viability at 80 uM after 44 hrs by MTT assay relative to control. Type of experiment: functional. The following applies: U-937, 44 h, read-out: Activity.
Experiment [8] has as its system U-937. In words: Cytotoxicity against human U937 cells assessed as cell viability at 80 uM after 44 hrs in presence of PCI-34051 by MTT assay relative to control. The experiment is classed as functional. The following applies: U-937, 44 h, read-out: Activity.
Experiment [9] addresses Histone deacetylase 1 (Homo sapiens) (UniProt Q13547). The experiment in a line: Inhibition of HDAC1 in human HeLa-S3 cell lysates assessed as remaining activity at 8 x 10^-5 M preincubated for 15 mins followed by HDAC-Glo substrate addition measured after 30 to 40 mins by […] relative to control.
The target is the same in experiment [10]. The experiment in a line: Inhibition of HDAC1 in human HeLa-S3 cell lysates assessed as remaining activity at 4 x 10^-5 M preincubated for 15 mins followed by HDAC-Glo substrate addition measured after 30 to 40 mins by […] relative to control. Put shortly:
(§1)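 HDAC1 was captured from HeLa-S3 lysate (100 μg/mL) onto wells precoated with anti-HDAC1 antibody (10 μg/mL, carbonate buffer pH 9.4) and milk-blocked, 1 h at 4 °C, then washed. Inhibitor in DMSO was added in HDAC-Glo buffer for 15 min at room temperature. HDAC-Glo reagent was added and luminescence read after 30-40 min. Concentrations are final. No-antibody background subtracted; % of DMSO control.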

For experiment [11] the target is unchanged. The experiment in a line: Inhibition of HDAC1 in human HeLa-S3 cell lysates assessed as remaining activity at 2 x 10^-5 M preincubated for 15 mins followed by HDAC-Glo substrate addition measured after 30 to 40 mins by […] relative to control. Put shortly: as §1
Experiment [12] shares this target. The experiment in a line: Inhibition of HDAC1 in human HeLa-S3 cell lysates assessed as remaining activity at 1 x 10^-5 M preincubated for 15 mins followed by HDAC-Glo substrate addition measured after 30 to 40 mins by fluorimetric method relative to control. Put shortly: as §1
Experiment [13] addresses Histone deacetylase 2 (Homo sapiens) (UniProt Q92769). The experiment in a line: Inhibition of HDAC2 in human HeLa-S3 cell lysates assessed as remaining activity at 8 x 10^-5 M preincubated for 15 mins followed by HDAC-Glo substrate addition measured after 30 to 40 mins by […] relative to control. Put shortly: (§2)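 Same antibody-capture format as the other class I isoforms. HeLa-S3 lysate added at 100 μg/mL for HDAC1 and HDAC2, 1 h at 4 °C, then washed. Inhibitor in DMSO preincubated 15 min at RT; HDAC-Glo reagent added and luminescence read after 30-40 min. Concentrations are final. Signal corrected against a well without antibody; activity expressed as % of DMSO control.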

The target is the same in experiment [14]. In words: Inhibition of HDAC2 in human HeLa-S3 cell lysates assessed as remaining activity at 4 x 10^-5 M preincubated for 15 mins followed by HDAC-Glo substrate addition measured after 30 to 40 mins by […] relative to control. Put shortly:
as §2

Experiment [15] has the same target. The experiment in a line: Inhibition of HDAC2 in human HeLa-S3 cell lysates assessed as remaining activity at 2 x 10^-5 M preincubated for 15 mins followed by HDAC-Glo substrate addition measured after 30 to 40 mins by fluorimetric method relative to control. Put shortly: as §2
Experiment [16] addresses Histone deacetylase 3 (Homo sapiens) (UniProt O15379). In words: Inhibition of HDAC3 in human HeLa-S3 cell lysates assessed as remaining activity at 8 x 10^-5 M preincubated for 15 mins followed by HDAC-Glo substrate addition measured after 30 to 40 mins by […] relative to control. Put shortly: (§3)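 Antibody-capture (ELISA-type) assay: HDAC antibody coated in carbonate/bicarbonate buffer pH 9.4, wells blocked with 5% milk in TBST. HeLa-S3 lysate added at 1 mg/mL for HDAC3, 1 h at 4 °C, then washed. Inhibitor in DMSO preincubated 15 min at RT in HDAC-Glo buffer. HDAC-Glo reagent added, luminescence read after 30-40 min. Concentrations are final. Background = no-antibody well; activity given as % of DMSO control.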

For experiment [17] the target is unchanged. In words: Inhibition of HDAC3 in human HeLa-S3 cell lysates assessed as remaining activity at 4 x 10^-5 M preincubated for 15 mins followed by HDAC-Glo substrate addition measured after 30 to 40 mins by […] relative to control. Put shortly: as §3
Experiment [18] has the same target. In words: Inhibition of HDAC3 in human HeLa-S3 cell lysates assessed as remaining activity at 2 x 10^-5 M preincubated for 15 mins followed by HDAC-Glo substrate addition measured after 30 to 40 mins by […] relative to control. Put shortly: as §3
Experiment [19] has the same target. In words: Inhibition of HDAC3 in human HeLa-S3 cell lysates assessed as remaining activity at 1 x 10^-5 M preincubated for 15 mins followed by HDAC-Glo substrate addition measured after 30 to 40 mins by […] relative to control. Put shortly: as §3
The target of experiment [20] is Histone deacetylase 1 (Homo sapiens) (UniProt Q13547). The experiment in a line: Inhibition of HDAC1 in human HeLa-S3 cell lysates assessed as remaining activity at 5 x 10^-6 M preincubated for 15 mins followed by HDAC-Glo substrate addition measured after 30 to 40 mins by […] relative to control. Put shortly:
as §1

Experiment [21] deals with Histone deacetylase 2 (Homo sapiens) (UniProt Q92769). In words: Inhibition of HDAC2 in human HeLa-S3 cell lysates assessed as remaining activity at 5 x 10^-6 M preincubated for 15 mins followed by HDAC-Glo substrate addition measured after 30 to 40 mins by […] relative to control. Put shortly:
as §2

Experiment [22] has as its target Histone deacetylase 3 (Homo sapiens) (UniProt O15379). The experiment in a line: Inhibition of HDAC3 in human HeLa-S3 cell lysates assessed as remaining activity at 5 x 10^-6 M preincubated for 15 mins followed by HDAC-Glo substrate addition measured after 30 to 40 mins by […] relative to control. Put shortly:
as §3

Experiment [23] deals with T1, Protein deacetylase HDAC6 (Homo sapiens) (UniProt Q9UBN7).
T1 sequence (whole entry): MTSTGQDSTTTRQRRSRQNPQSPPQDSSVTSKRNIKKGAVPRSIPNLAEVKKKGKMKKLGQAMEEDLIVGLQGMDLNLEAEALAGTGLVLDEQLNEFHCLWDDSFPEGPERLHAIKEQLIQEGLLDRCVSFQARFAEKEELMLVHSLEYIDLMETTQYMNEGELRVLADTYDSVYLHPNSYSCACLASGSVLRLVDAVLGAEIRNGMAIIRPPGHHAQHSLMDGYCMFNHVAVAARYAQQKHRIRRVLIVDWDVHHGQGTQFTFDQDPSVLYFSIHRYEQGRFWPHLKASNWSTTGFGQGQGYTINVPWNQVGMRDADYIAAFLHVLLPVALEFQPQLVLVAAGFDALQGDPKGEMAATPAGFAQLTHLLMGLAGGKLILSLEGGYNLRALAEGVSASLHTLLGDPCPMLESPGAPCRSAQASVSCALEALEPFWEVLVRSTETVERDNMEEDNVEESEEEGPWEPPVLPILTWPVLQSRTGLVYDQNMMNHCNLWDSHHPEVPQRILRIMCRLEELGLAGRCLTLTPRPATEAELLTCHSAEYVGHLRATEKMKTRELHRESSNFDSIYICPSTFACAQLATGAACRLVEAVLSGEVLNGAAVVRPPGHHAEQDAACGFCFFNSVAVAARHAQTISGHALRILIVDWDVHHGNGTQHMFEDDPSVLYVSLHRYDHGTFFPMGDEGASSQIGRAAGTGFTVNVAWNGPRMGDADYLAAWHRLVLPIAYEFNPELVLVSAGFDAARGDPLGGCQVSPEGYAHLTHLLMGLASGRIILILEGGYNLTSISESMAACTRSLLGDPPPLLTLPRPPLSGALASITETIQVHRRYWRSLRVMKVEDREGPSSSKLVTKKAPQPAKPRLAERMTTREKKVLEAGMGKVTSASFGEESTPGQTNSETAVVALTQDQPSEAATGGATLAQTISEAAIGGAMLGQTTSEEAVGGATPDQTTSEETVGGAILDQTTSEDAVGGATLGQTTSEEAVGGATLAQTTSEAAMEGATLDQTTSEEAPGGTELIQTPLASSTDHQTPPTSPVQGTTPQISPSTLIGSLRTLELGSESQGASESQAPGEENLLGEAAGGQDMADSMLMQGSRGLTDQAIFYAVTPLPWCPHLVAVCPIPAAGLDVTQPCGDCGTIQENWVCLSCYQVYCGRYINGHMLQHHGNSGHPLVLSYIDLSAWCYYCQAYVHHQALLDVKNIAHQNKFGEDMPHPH
The experiment in a line: Inhibition of HDAC6 in human HeLa-S3 cell lysates assessed as remaining activity at 1.25 x 10^-8 M preincubated for 15 mins followed by HDAC-Glo substrate addition measured after 30 to 40 mins by […] relative to control. Put shortly: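 HDAC6 captured on an anti-HDAC6 antibody-coated plate (2 μg/mL, pH 9.4 carbonate buffer, milk-blocked). HeLa-S3 lysate loaded at 1 mg/mL, 1 h at 4 °C, then washed. 15 min RT preincubation with inhibitor in DMSO; HDAC-Glo reagent added, luminescence read at 30-40 min. Concentrations are final. Background = no-antibody well; values are % activity versus DMSO control.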

Experiment [24] concerns U-937. In words: Cytotoxicity against human U937 cells assessed as cell viability at 5 x 10^-3 M after 44 hrs by MTT assay relative to control. To be noted: U-937, 44 h, read-out: Activity. Type of experiment: functional.
The test system of experiment [25] is U-937. The experiment in a line: Cytotoxicity against human U937 cells assessed as cell viability at 2.5 x 10^-3 M after 44 hrs by MTT assay relative to control. The experiment is classed as functional. To be noted: U-937, 44 h, read-out: Activity.
The subject of experiment [26] is U-937. In words: Cytotoxicity against human U937 cells assessed as cell viability at 1.25 x 10^-3 M after 44 hrs by MTT assay relative to control. To be noted: U-937, 44 h, read-out: Activity. The experiment is classed as functional.
In experiment [27] the test system is U-937. In words: Cytotoxicity against human U937 cells assessed as cell viability at 200 uM after 44 hrs by MTT assay relative to control. To be noted: U-937, 44 h, read-out: Activity. The experiment is classed as functional.
The test system of experiment [28] is U-937. The experiment in a line: Cytotoxicity against human U937 cells assessed as cell viability at 200 uM after 44 hrs in presence of tubastatin by MTT assay relative to control. The following applies: U-937, 44 h, read-out: Activity. The experiment is classed as functional.

As a reminder, the EC50 is the midpoint of the concentration-response curve.

Chain of Histone deacetylase 3 (Homo sapiens) (O15379 whole entry): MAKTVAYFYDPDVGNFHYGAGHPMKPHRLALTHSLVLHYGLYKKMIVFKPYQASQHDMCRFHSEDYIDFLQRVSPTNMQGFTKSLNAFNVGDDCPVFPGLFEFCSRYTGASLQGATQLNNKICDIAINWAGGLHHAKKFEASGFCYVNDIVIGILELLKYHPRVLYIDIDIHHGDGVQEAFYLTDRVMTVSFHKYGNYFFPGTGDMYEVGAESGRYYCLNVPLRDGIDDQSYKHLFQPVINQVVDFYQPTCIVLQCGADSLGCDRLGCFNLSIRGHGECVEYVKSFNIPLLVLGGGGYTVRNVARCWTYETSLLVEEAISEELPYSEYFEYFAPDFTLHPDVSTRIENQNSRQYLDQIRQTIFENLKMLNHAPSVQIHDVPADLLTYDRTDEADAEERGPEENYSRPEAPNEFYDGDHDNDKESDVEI
Chain of Histone deacetylase 2 (Homo sapiens) (Q92769 whole entry, canonical isoform): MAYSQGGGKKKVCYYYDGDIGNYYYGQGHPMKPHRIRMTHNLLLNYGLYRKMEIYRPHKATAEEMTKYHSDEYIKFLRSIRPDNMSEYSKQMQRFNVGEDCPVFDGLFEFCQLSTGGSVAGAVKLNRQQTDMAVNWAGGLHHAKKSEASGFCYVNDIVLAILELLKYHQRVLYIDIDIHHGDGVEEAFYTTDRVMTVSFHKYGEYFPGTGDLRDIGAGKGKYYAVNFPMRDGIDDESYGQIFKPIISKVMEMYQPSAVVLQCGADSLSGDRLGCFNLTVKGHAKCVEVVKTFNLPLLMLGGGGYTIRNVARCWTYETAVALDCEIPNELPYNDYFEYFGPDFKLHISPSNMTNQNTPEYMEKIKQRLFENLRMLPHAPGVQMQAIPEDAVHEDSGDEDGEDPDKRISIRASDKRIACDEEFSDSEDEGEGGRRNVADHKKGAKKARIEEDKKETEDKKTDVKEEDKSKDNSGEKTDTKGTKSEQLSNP
Chain of Histone deacetylase 1 (Homo sapiens) (Q13547 whole entry): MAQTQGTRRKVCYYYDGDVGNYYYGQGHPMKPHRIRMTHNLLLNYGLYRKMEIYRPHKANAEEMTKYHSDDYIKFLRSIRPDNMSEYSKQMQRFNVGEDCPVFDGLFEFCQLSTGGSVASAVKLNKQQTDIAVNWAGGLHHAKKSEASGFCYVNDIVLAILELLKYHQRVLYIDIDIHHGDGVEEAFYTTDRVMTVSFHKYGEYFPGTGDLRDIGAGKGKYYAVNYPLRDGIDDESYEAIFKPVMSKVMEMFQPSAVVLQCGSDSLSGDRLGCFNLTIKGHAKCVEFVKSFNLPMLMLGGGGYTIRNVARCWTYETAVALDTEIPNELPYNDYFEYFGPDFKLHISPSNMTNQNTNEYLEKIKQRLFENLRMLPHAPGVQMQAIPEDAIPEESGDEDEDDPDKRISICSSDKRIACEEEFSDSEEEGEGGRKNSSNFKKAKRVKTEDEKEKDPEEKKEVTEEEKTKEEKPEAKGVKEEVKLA

For the compound `CN1CCc2c(c3ccccc3n2Cc2ccc(C(=O)NO)cc2)C1` [TUBASTATIN A], the EC50 in experiment [1] was found to be 83 µM. Also, the viability at 4000 µM in experiment [2] amounted to 17%. Also, the viability at 3000 µM in experiment [3] came to 19%. Moreover, in experiment [4], the viability at 1000 µM is 38%. Besides, the viability at 500 µM in [5] was determined as 68%. Also, in experiment [6], the viability at 250 µM came out at 82%. In addition, the figures for the viability at 80 µM in experiment [7] and in [8] were 44% and 13%, respectively.
For the compound `O=C(CC[C@@H](CCCC(=O)Nc1ccccc1)Cc1ccccc1)NO`, the Activity in [9] was found to be 24%; in [10], 38%; in experiment [11], 53%; in [12], 72%; in [13] it was 29%; in experiment [14] it was 43%. In addition, the Activity came out at 71% in experiment [15]; 25% in experiment [16]; 39% in [17]; 54% in experiment [18]; 77% in experiment [19]; 88% in experiment [20]. Besides, the Activity in [21] is 96%; in [22] it was 89%; in experiment [23] it was 67%.
Take `COc1ccc(Cn2ccc3ccc(C(=O)NO)cc32)cc1`: in experiment [1], the EC50 amounted to 210 µM. Further, in [24], the viability at 5000 µM was found to be 9%. Besides, the viability at 2500 µM in experiment [25] came out at 50%. For the same compound, the viability at 1250 µM in experiment [26] came to 71%. In addition, the viability at 500 µM in [5] is 85%. The viability at 200 µM in [27] amounted to 62%; in experiment [28], 13%.

These data come from ChEMBL document CHEMBL4251567 (Eur J Med Chem, 2018).
